In general, MIC refers to the smallest concentration in the dilution series that meets the test's criterion for growth inhibition. The low end stands for inhibition by little substance, the high end for a need for much substance.

Values after ≈ are worked out from the molar mass of the structure shown.

The test system of one series is Aspergillus niger. Put plainly: Antifungal activity against Aspergillus niger NCIM 548 after 48 hrs by agar well diffusion assay. Format: functional. The conditions noted are these: NCIM 548, 48 h. The method in brief:
(§1)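 Fungal spore suspensions in sterile distilled water set to final 10⁶ CFU/mL; 0.1 mL spread on Potato-Dextrose-Agar. NCCLS agar well diffusion with NCIM standard strains: 6 mm wells given 0.1 mL compound diluted in 1% DMSO, final 16 to 512 µg/mL. Triplicate plates held 48 h at 28 0.2 °C. MIC is lowest concentration fully inhibiting growth.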

The next series deals with Candida albicans. As to the kind of experiment: Antifungal activity against Candida albicans NCIM 3102 after 48 hrs by agar well diffusion assay. Format: functional. The conditions noted are these: NCIM 3102, 48 h. The essentials: as §1
A general note: Agar diffusion results depend on both activity and mobility in agar.

The test system of the next series is Bacillus subtilis. Put plainly: Antibacterial activity against Bacillus subtilis NCIM 2063 after 24 hrs by agar well diffusion assay. Format: functional. As to conditions: NCIM 2063, 24 h. The method in brief:
(§2)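 Agar well diffusion per NCCLS; NCIM standard strains. Nutrient agar seeded with 0.1 mL bacterial suspension in sterile 0.85% saline at 10⁵ CFU/mL. Plates in triplicate, 37 0.5 °C, 24 h. MIC taken as lowest concentration giving complete growth inhibition.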

The test system of a further series is Klebsiella pneumoniae. As to the kind of experiment: Antibacterial activity against Klebsiella pneumoniae NCIM 5082 after 24 hrs by agar well diffusion assay. It counts as functional. The conditions noted are these: NCIM 5082, 24 h. The essentials: as §2
Series [1] in a line: Toxicity against Brine shrimp nauplii after 24 hrs. Format: organism-based. The conditions noted are these: artemia salina, in vivo; read-out: ED50. The method in brief:
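Artemia salina nauplii hatched 38 h in sterile brine (sea salt 38 g/L, pH 8.5) under aeration; 10 nauplii per vial exposed to graded compound concentrations in 5 mL final volume, 37 °C, 24 h under incandescent light. Survivors counted; percent lethality versus vehicle-treated controls; ED50 from probit analysis; podophyllotoxin positive control.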

For a further series, the system named is Proteus vulgaris. Put plainly: Antibacterial activity against Proteus vulgaris NCIM 2813 after 24 hrs by agar well diffusion assay. It counts as functional. The conditions noted are these: NCIM 2813, 24 h. The essentials:
as §2

The subject of a further series is Micrococcus luteus. Put plainly: Antibacterial activity against Micrococcus luteus NCIM 2155 after 24 hrs by agar well diffusion assay. Format: functional. The conditions noted are these: NCIM 2155, 24 h. The essentials:
as §2

The subject of a further series is Aspergillus oryzae. Put plainly: Antifungal activity against Aspergillus oryzae NCIM 643 after 48 hrs by agar well diffusion assay. Format: functional. The conditions noted are these: NCIM 643, 48 h. The essentials: as §1
Another series has as its system Penicillium chrysogenum. Put plainly: Antifungal activity against Penicillium chrysogenum NCIM 738 after 48 hrs by agar well diffusion assay. It counts as functional. The conditions noted are these: NCIM 738, 48 h. The method in brief: as §1
The test system of another series is Staphylococcus aureus. As to the kind of experiment: Antibacterial activity against Staphylococcus aureus NCIM 2079 after 24 hrs by agar well diffusion assay. Format: functional. The conditions noted are these: NCIM 2079, 24 h. The method in brief: as §2
For a further series, the system named is Escherichia coli. Put plainly: Antibacterial activity against Escherichia coli NCIM 2065 after 24 hrs by agar well diffusion assay. As to conditions: NCIM 2065, 24 h. It counts as functional. The essentials: as §2
The test system of the next series is Pseudomonas aeruginosa. Put plainly: Antibacterial activity against Pseudomonas aeruginosa NCIM 2036 after 24 hrs by agar well diffusion assay. It counts as functional. As to conditions: NCIM 2036, 24 h. The method in brief:
as §2

Another series deals with Bacillus pumilus. Put plainly: Antibacterial activity against Bacillus pumilus NCIM 2327 after 24 hrs by agar well diffusion assay. The conditions noted are these: NCIM 2327, 24 h.

`Cc1ccc(S(=O)(=O)NC(=O)Nc2ccccc2C(=O)/C=C/c2ccccc2[N+](=O)[O-])cc1`: the MIC was found to be 16 µg/mL (≈ 34.4 µM) in the series with Aspergillus niger; 16 µg/mL (≈ 34.4 µM) in the series on Candida albicans; 16 µg/mL (≈ 34.4 µM) in the series on Bacillus subtilis; 32 µg/mL (≈ 68.7 µM) with Klebsiella pneumoniae; 32 µg/mL (≈ 68.7 µM) in the series on Proteus vulgaris; 32 µg/mL (≈ 68.7 µM) with Micrococcus luteus. Moreover, the MIC is 16 µg/mL (≈ 34.4 µM) against Aspergillus oryzae; 16 µg/mL (≈ 34.4 µM) in the series on Penicillium chrysogenum; 16 µg/mL (≈ 34.4 µM) in the series on Staphylococcus aureus; 32 µg/mL (≈ 68.7 µM) against Escherichia coli; 16 µg/mL (≈ 34.4 µM) with Pseudomonas aeruginosa; 16 µg/mL (≈ 34.4 µM) with Bacillus pumilus. Also, the LC50 at 24 h in series [1] is 40.1 µg/mL (≈ 86.2 µM).

`COc1ccc(/C=C/C(=O)c2ccccc2NC(=O)NS(=O)(=O)c2ccc(C)cc2)c(OC)c1`: the MIC is 128 µg/mL (≈ 266 µM) with Aspergillus niger; 128 µg/mL (≈ 266 µM) against Candida albicans; 32 µg/mL (≈ 66.6 µM) in the series on Bacillus subtilis; 128 µg/mL (≈ 266 µM) against Klebsiella pneumoniae; 128 µg/mL (≈ 266 µM) in the series on Proteus vulgaris; 128 µg/mL (≈ 266 µM) against Micrococcus luteus. Besides, the MIC came out at 128 µg/mL (≈ 266 µM) in the series on Aspergillus oryzae; 128 µg/mL (≈ 266 µM) in the series with Penicillium chrysogenum; 32 µg/mL (≈ 66.6 µM) against Staphylococcus aureus; 32 µg/mL (≈ 66.6 µM) in the series on Escherichia coli; 32 µg/mL (≈ 66.6 µM) in the series on Pseudomonas aeruginosa; 32 µg/mL (≈ 66.6 µM) against Bacillus pumilus. Also, the LC50 at 24 h in series [1] is 16 µg/mL (≈ 33.4 µM).

Regarding `COc1ccc(/C=C/C(=O)c2ccccc2NC(=O)NS(=O)(=O)c2ccc(C)cc2)cc1OC`, the MIC in the series on Aspergillus niger worked out at 128 µg/mL (≈ 266 µM); with Candida albicans, 128 µg/mL (≈ 266 µM); in the series on Bacillus subtilis, 32 µg/mL (≈ 66.6 µM); in the series with Klebsiella pneumoniae it was 128 µg/mL (≈ 266 µM); with Proteus vulgaris it was 128 µg/mL (≈ 266 µM); with Micrococcus luteus, 128 µg/mL (≈ 266 µM). Also, the MIC with Aspergillus oryzae worked out at 128 µg/mL (≈ 266 µM); in the series with Penicillium chrysogenum it was 128 µg/mL (≈ 266 µM); against Staphylococcus aureus, 64 µg/mL (≈ 133 µM); with Escherichia coli, 64 µg/mL (≈ 133 µM); against Pseudomonas aeruginosa, 32 µg/mL (≈ 66.6 µM); in the series with Bacillus pumilus it was 64 µg/mL (≈ 133 µM). Further, in series [1], the LC50 at 24 h stood at 12.9 µg/mL (≈ 26.8 µM).

Regarding `COc1cc(/C=C/C(=O)c2ccccc2NC(=O)NS(=O)(=O)c2ccc(C)cc2)ccc1O`, the MIC against Aspergillus niger came out at 128 µg/mL (≈ 274 µM); in the series with Candida albicans it was 128 µg/mL (≈ 274 µM); with Bacillus subtilis, 64 µg/mL (≈ 137 µM); in the series with Klebsiella pneumoniae, 128 µg/mL (≈ 274 µM); in the series with Proteus vulgaris it was 128 µg/mL (≈ 274 µM); against Micrococcus luteus it was 128 µg/mL (≈ 274 µM). Further, the MIC in the series with Aspergillus oryzae was 128 µg/mL (≈ 274 µM); against Penicillium chrysogenum, 128 µg/mL (≈ 274 µM); with Staphylococcus aureus, 128 µg/mL (≈ 274 µM); against Escherichia coli it was 64 µg/mL (≈ 137 µM); against Pseudomonas aeruginosa, 64 µg/mL (≈ 137 µM); against Bacillus pumilus, 64 µg/mL (≈ 137 µM). The LC50 at 24 h in series [1] amounted to 17.8 µg/mL (≈ 38.2 µM).

In the case of `COc1cccc(/C=C/C(=O)c2ccccc2NC(=O)NS(=O)(=O)c2ccc(C)cc2)c1`, the MIC against Aspergillus niger, in the series on Candida albicans, against Bacillus subtilis, against Klebsiella pneumoniae, against Proteus vulgaris and in the series on Micrococcus luteus was 128 µg/mL (≈ 284 µM) throughout. Besides, the MIC with Aspergillus oryzae, in the series on Penicillium chrysogenum, in the series on Staphylococcus aureus, against Escherichia coli, with Pseudomonas aeruginosa and in the series with Bacillus pumilus was 128 µg/mL (≈ 284 µM) throughout. In addition, the LC50 at 24 h in [1] was 23.2 µg/mL (≈ 51.4 µM).

For the compound `Cc1ccc(S(=O)(=O)NC(=O)Nc2ccccc2C(=O)/C=C/c2ccc(Cl)cc2)cc1`, the MIC in the series with Aspergillus niger is 64 µg/mL (≈ 141 µM); against Candida albicans, 64 µg/mL (≈ 141 µM); in the series with Bacillus subtilis it was 32 µg/mL (≈ 70.3 µM); against Klebsiella pneumoniae, 64 µg/mL (≈ 141 µM); against Proteus vulgaris, 64 µg/mL (≈ 141 µM); with Micrococcus luteus, 64 µg/mL (≈ 141 µM). The MIC against Aspergillus oryzae amounted to 64 µg/mL (≈ 141 µM); against Penicillium chrysogenum, 64 µg/mL (≈ 141 µM); in the series with Staphylococcus aureus, 32 µg/mL (≈ 70.3 µM); against Escherichia coli, 32 µg/mL (≈ 70.3 µM); in the series on Pseudomonas aeruginosa, 32 µg/mL (≈ 70.3 µM); in the series on Bacillus pumilus, 32 µg/mL (≈ 70.3 µM). In addition, in series [1], the LC50 at 24 h is 6.92 µg/mL (≈ 15.2 µM).

As to `CC(=O)N1CCN(c2ccc(OCC3COC(Cn4ccnc4)(c4ccc(Cl)cc4Cl)O3)cc2)CC1` (stereo not drawn) [KETOCONAZOLE], the MIC in the series with Aspergillus niger, against Candida albicans, with Aspergillus oryzae and in the series on Penicillium chrysogenum was 16 µg/mL (≈ 30.1 µM) each time.

In the case of `COc1cc([C@@H]2c3cc4c(cc3[C@H](O)[C@H]3COC(=O)[C@H]23)OCO4)cc(OC)c1OC` [PODOFILOX], the LC50 at 24 h in series [1] amounted to 3.61 µg/mL (≈ 8.71 µM).

(Values after ChEMBL document CHEMBL1938268, “Synthesis, characterization and in vitro biological evaluation of some novel diarylsulfonylureas as potential cytotoxic and antimicrobial agents” (Bioorg Med Chem Lett, 2012).)
